By inhibition is commonly meant the percentage by which the read-out fell short of the control.

This is an account of results in ChEMBL document CHEMBL2424622, “Development of amino-pyrimidine inhibitors of c-Jun N-terminal kinase (JNK): kinase profiling guided optimization of a 1,2,3-benzotriazole lead” (Bioorg Med Chem Lett, 2013).

The target of assay [1] is Cyclin-dependent kinase 9 (Homo sapiens) (UniProt P50750). Put plainly: Competitive binding affinity to CDK9 (unknown origin) at 10 uM in presence of ATP relative to control.
For assay [2], the target named is Vascular endothelial growth factor receptor 1 (Homo sapiens) (UniProt P17948). Put plainly: Competitive binding affinity to FLT1 (unknown origin) at 10 uM in presence of ATP relative to control.
Assay [3] deals with T1, Serine/threonine-protein kinase STK11 (Homo sapiens) (UniProt Q15831).
T1 sequence (whole entry): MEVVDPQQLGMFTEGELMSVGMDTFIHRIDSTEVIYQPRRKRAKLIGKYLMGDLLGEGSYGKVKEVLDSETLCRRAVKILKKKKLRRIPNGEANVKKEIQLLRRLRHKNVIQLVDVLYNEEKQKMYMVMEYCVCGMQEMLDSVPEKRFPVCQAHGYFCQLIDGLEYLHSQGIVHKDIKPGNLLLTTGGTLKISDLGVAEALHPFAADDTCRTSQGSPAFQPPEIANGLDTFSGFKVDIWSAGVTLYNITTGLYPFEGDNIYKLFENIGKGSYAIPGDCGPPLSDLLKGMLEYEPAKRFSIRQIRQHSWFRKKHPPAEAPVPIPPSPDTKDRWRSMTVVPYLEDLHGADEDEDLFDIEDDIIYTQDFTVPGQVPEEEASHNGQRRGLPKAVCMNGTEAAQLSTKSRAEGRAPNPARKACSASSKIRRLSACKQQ
Put plainly: Competitive binding affinity to LKB1 (unknown origin) at 10 uM in presence of ATP relative to control. In outline: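 In vitro ATP-site competition binding assay, part of profiling against a diverse panel of 128 kinases. Each compound was tested at a single concentration of 10 µM. Kinome selectivity was summarized as S15 selectivity scores.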

Assay [4] concerns the target T2, Mitogen-activated protein kinase kinase kinase 5 (Homo sapiens) (UniProt Q99683).
T2 sequence (whole entry): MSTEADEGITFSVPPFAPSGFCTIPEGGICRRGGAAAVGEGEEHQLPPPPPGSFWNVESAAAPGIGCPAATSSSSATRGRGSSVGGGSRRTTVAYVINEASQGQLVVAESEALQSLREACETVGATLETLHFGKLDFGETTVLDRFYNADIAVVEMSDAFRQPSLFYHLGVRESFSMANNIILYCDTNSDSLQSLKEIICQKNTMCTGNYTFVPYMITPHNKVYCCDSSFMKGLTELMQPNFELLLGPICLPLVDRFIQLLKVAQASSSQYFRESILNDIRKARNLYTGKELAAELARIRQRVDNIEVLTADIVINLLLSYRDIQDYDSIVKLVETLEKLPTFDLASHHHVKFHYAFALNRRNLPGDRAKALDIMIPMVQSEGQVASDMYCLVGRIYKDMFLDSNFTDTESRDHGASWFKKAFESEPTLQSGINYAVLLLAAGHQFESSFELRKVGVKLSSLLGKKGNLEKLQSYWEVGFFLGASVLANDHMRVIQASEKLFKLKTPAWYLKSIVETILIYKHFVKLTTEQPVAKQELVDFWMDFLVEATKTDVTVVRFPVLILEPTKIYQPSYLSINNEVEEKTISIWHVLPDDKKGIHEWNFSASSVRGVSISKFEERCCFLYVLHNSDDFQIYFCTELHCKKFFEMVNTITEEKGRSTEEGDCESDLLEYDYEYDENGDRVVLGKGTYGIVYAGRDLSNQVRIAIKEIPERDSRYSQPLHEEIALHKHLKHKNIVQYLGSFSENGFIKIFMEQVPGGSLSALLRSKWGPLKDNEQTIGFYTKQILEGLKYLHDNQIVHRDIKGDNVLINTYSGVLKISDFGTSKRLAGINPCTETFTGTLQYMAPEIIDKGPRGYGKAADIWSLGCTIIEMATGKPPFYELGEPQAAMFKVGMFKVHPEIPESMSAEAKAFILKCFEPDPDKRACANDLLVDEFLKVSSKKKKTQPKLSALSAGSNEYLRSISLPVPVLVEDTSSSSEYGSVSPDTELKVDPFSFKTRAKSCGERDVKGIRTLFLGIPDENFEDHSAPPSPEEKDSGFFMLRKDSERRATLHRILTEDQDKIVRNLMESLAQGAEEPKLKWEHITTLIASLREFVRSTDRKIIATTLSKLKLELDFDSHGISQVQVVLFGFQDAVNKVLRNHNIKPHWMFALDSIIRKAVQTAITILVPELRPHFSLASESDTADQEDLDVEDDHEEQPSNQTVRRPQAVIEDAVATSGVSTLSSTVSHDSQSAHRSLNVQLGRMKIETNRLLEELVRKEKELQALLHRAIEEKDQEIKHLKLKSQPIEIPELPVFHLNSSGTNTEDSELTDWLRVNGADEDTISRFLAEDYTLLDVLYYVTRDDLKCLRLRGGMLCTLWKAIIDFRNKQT
Put plainly: Competitive binding affinity to MAP3K5 (unknown origin) at 10 uM in presence of ATP relative to control.

Assay [5] concerns the target NT-3 growth factor receptor (Homo sapiens) (UniProt Q16288). Put plainly: Competitive binding affinity to TRKC (unknown origin) at 10 uM in presence of ATP relative to control.
Assay [6] deals with T3, Serine/threonine-protein kinase 4 (Homo sapiens) (UniProt Q13043).
T3 sequence (whole entry): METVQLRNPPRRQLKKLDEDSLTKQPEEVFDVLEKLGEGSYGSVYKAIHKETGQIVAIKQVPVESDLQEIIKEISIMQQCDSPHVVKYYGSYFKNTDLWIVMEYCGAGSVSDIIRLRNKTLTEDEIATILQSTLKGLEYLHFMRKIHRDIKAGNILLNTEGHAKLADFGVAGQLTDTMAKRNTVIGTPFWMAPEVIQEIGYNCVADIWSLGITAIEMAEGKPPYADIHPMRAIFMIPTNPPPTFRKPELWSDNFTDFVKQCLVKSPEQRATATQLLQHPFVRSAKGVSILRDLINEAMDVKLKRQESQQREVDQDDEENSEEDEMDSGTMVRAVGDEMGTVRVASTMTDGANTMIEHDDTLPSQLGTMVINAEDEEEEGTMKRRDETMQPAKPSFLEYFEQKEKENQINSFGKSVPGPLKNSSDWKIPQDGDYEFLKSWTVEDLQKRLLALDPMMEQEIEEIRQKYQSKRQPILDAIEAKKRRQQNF
Put plainly: Competitive binding affinity to MST1 (unknown origin) at 10 uM in presence of ATP relative to control.

Chain of NT-3 growth factor receptor (Homo sapiens) (Q16288 32-839 limits assumed): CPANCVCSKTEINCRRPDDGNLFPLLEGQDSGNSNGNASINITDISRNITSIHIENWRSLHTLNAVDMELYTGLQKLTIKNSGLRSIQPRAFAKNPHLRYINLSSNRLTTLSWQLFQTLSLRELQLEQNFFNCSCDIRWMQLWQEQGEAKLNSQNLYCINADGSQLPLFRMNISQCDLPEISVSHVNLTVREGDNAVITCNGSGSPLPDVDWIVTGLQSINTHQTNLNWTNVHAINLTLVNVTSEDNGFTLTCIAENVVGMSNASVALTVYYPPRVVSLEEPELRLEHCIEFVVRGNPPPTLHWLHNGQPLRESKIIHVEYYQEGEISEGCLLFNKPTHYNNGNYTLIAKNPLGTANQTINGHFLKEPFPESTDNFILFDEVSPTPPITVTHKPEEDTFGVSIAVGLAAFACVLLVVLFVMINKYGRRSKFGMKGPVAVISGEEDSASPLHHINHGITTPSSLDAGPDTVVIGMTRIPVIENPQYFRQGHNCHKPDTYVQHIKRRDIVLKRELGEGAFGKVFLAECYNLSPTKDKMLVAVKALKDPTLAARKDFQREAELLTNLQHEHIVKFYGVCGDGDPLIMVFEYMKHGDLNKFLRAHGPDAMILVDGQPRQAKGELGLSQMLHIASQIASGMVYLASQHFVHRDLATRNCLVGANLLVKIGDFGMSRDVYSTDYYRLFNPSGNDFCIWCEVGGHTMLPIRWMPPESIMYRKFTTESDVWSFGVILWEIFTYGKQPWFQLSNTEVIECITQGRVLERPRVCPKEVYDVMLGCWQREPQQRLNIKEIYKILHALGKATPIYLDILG
Chain of Cyclin-dependent kinase 9 (Homo sapiens) (P50750 whole entry): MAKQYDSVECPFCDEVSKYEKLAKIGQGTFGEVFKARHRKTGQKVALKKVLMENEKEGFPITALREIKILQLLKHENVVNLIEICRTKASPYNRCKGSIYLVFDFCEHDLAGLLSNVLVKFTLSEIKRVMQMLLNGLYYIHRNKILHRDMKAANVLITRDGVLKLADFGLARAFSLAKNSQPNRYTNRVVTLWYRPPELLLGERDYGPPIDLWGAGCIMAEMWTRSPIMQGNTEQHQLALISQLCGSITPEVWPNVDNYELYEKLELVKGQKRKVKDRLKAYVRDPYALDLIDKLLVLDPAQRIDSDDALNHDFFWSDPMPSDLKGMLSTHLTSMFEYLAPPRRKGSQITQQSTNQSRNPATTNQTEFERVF
Chain of Vascular endothelial growth factor receptor 1 (Homo sapiens) (P17948 whole entry): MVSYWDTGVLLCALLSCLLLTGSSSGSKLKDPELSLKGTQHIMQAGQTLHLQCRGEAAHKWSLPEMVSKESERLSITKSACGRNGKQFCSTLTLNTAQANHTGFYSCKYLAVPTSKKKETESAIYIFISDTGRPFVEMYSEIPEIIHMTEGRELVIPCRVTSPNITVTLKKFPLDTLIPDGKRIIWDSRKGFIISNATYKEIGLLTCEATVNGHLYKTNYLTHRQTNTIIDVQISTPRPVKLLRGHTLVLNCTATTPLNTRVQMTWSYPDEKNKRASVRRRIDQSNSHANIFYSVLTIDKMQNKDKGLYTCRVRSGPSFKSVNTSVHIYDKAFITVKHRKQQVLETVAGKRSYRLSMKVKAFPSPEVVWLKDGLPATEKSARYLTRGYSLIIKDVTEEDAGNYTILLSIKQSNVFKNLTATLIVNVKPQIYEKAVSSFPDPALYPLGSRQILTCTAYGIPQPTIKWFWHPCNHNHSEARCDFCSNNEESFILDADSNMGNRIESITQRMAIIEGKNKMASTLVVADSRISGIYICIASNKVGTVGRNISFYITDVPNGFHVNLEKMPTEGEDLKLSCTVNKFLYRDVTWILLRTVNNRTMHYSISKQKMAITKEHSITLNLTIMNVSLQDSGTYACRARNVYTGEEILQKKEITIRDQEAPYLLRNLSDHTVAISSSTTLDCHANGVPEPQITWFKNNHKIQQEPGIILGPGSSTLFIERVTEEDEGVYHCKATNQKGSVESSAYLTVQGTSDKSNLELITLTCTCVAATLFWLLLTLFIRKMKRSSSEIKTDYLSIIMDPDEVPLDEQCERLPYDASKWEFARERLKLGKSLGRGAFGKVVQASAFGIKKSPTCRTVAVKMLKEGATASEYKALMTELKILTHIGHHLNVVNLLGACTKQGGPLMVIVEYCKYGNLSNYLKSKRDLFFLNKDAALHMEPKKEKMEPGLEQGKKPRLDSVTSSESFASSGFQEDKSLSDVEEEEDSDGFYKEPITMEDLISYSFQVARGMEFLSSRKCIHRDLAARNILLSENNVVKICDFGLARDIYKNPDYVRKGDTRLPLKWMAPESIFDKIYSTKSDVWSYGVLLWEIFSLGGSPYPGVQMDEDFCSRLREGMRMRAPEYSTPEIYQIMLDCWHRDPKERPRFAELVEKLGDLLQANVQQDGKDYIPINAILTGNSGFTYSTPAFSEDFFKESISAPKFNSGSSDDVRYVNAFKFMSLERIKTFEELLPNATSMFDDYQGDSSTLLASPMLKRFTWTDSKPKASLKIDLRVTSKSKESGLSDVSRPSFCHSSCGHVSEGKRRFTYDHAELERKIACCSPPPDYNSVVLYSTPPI

Turning to `O[C@H]1CC[C@H](Nc2nccc(-n3ccc4ccccc43)n2)CC1`, the inhibition in assay [1] is 85%; in assay [2], below 50%; in assay [3], below 50%; in assay [4], below 50%; in assay [5], below 50%; in assay [6], below 50%.

On to `O[C@H]1CC[C@H](Nc2nccc(-n3ncc4ccccc43)n2)CC1`, for which the inhibition in assay [1] was 82%; in assay [2], 71%; in assay [3], below 50%; in assay [4], below 50%; in assay [5], below 50%; in assay [6], below 50%.

For `O[C@H]1CC[C@H](Nc2nccc(-c3n[nH]c4ccccc34)n2)CC1`, the values for the inhibition in assay [2], in assay [3] and in assay [5] were 95%, 75% and 99%, respectively.

For the compound `O[C@H]1CC[C@H](Nc2nccc(-n3nnc4ccccc43)n2)CC1`, the inhibition in assay [1] is 96%; in assay [2], 82%; in assay [3], below 50%; in assay [4], below 50%; in assay [5], below 50%; in assay [6] it was below 50%.
